The results in this text go back to ChEMBL document CHEMBL1156234, “Novel 4-(piperidin-4-yl)-1-hydroxypyrazoles as gamma-aminobutyric acid(A) receptor ligands: synthesis, pharmacology, and structure-activity relationships” (J Med Chem, 2010).

Each structure is given as a SMILES string. Bounds are passed on as bounds.

Experiment [1] is described as follows: Displacement of [3H]muscimol from GABAA in rat synaptic membrane by scintillation counting. It counts as cell membranes. The method, boiled down:
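Rat brain synaptic membrane preparations; native GABAA receptor binding measured by displacement of [3H]muscimol. Ki reported as mean [mean pKi ± SEM] of three to four independent experiments.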

Experiment [2] addresses T1, GABA-A receptor; alpha-1/beta-2/gamma-2 (Homo sapiens, UniProt P14867+P18507+P47870).
T1 sequence (P14867 whole entry): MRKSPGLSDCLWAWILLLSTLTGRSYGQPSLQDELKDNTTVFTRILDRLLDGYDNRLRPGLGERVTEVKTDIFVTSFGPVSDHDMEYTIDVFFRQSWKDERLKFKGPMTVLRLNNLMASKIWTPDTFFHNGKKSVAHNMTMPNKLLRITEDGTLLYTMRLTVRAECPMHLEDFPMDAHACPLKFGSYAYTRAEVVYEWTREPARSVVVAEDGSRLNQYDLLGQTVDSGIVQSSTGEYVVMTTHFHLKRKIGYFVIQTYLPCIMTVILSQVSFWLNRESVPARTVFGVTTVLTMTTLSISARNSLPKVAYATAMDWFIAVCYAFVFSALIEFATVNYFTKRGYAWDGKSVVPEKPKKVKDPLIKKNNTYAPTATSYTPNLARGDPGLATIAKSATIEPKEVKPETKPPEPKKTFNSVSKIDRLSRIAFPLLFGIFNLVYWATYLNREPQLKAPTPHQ
T1 sequence (P47870 whole entry): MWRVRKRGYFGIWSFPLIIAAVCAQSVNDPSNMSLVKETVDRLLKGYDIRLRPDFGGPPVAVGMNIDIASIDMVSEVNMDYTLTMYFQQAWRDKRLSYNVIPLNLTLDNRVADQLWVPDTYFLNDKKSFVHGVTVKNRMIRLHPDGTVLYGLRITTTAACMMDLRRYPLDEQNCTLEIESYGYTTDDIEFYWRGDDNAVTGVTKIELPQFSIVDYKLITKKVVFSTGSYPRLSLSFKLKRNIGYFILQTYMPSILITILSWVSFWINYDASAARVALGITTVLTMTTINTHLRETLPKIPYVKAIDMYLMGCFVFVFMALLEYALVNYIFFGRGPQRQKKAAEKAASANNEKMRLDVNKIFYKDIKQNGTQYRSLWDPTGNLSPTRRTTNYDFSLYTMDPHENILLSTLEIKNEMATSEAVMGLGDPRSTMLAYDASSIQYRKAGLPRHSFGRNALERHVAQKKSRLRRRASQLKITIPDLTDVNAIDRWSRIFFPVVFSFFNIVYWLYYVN
T1 sequence (P18507 whole entry): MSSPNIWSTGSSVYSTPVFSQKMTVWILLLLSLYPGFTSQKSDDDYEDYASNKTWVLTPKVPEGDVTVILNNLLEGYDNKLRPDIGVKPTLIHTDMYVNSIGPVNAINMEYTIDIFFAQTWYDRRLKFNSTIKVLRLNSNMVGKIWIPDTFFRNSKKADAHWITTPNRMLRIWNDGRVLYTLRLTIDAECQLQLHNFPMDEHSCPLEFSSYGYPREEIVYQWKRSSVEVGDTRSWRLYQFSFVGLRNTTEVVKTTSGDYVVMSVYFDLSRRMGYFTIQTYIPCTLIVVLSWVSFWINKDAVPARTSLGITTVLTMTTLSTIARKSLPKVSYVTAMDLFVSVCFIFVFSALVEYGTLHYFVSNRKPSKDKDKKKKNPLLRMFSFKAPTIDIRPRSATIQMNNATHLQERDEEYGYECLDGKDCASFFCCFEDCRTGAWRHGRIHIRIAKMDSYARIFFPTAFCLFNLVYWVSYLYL
The experiment is described as follows: Antagonist activity at human GABAA alpha-1-beta-2-gamma-2 receptor expressed in mouse tsA201 cells by FMP red assay. It counts as functional, cell-based. The method, boiled down: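 Human α1β2γ2S GABAA receptor transiently expressed in tsA201 cells; FLIPR membrane potential (FMP) red assay. […] Compounds tested up to 500 μM. Values given as IC50 [pIC50 ± SEM].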

Experiment [3] in a line: Displacement of [3H]muscimol from GABAA in rat synaptic membrane in presence of 10% DMSO by scintillation counting. It counts as cell membranes.
Experiment [4] has as its target T1, GABA-A receptor; alpha-1/beta-2/gamma-2. As to the kind of experiment: Agonist activity at human GABAA alpha-1-beta-2-gamma-2 receptor expressed in mouse tsA201 cells at < 500 uM by FMP red assay. The format is functional, cell-based. The method, boiled down:
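Human α1β2γ2S GABA-A receptor transiently expressed in tsA201 cells; agonist-mode FLIPR membrane potential (FMP) red assay measuring the fluorescence change in membrane potential; compounds tested at concentrations up to 500 μM.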

As to `Br.On1ncc(C2CCNCC2)c1-c1ccccc1`, in experiment [1], the Ki came out at 22 nM and the pKi worked out at 7.65. In experiment [2], this compound displayed an IC50 of 150 nM.

Consider `Br.Cc1nn(O)cc1C1CCNCC1`, for which, in experiment [1], the Ki came out at 5000 nM and the pKi was 5.31. Further, the IC50 in experiment [2] was found to be 66000 nM.

In experiment [1], `Br.On1cc(C2CCNCC2)c(-c2ccccc2)n1` yielded a Ki of 270 nM and a pKi of 6.57. For the same compound, the IC50 in experiment [2] was 1900 nM.

For the compound `Br.Cc1ccc(-c2nn(O)cc2C2CCNCC2)cc1`, in experiment [1], the inhibition constant (Ki) is 320 nM and the pKi amounted to 6.5. The IC50 in experiment [2] came to 1400 nM.

With `Br.On1cc(C2CCNCC2)c(-c2ccc(-c3ccccc3)cc2)n1`, in experiment [1], the affinity corresponds to a Ki of 420 nM and the pKi is listed as 6.39. In experiment [2], this compound had an IC50 of 1400 nM.

In experiment [1], `Br.On1cc(C2CCNCC2)c(Cc2ccc3ccccc3c2)n1` registered a Ki of 3 nM and a negative-log Ki (pKi) of 8.55. The IC50 in experiment [2] was 170 nM.

In the case of `Br.On1nc(Cc2ccc3ccccc3c2)c(C2CCNCC2)c1-c1ccccc1`, in experiment [3], the Ki was 22 nM and the pKi is listed as 7.66.

Take `Cl.On1cc(C2CCNCC2)cn1`: in experiment [1], the Ki worked out at 10000 nM and the pKi was determined as 4.99. Besides, the IC50 in experiment [4] (read-out: IC50) was greater than 500000 nM. In addition, the IC50 in experiment [4] (read-out: pIC50 (converted)) is greater than 501000 nM.

In the case of `Cl.On1ncc(C2CCNCC2)c1Cc1ccc2ccccc2c1`, in experiment [1], the Ki turned out to be 33 nM and the pKi is 7.48. Besides, the IC50 in experiment [2] came to 790 nM.

Take `Cl.On1ncc(C2CCNCC2)c1Cc1ccc2ccccc2c1Br`: in experiment [3], the inhibition constant (Ki) is 9.5 nM and the pKi is 8.07. This compound came in with an IC50 in experiment [2] of 480 nM.

Turning to `Cl.On1ncc(C2CCNCC2)c1-c1cccc(-c2ccccc2)c1`, the IC50 in experiment [2] turned out to be 24 nM.

As for `Cc1ccccc1-c1nn(O)cc1C1CCNCC1.Cl`, in experiment [1], the Ki turned out to be 670 nM and the negative-log Ki (pKi) is on record as 6.17. The compound also gave an IC50 in experiment [2] of 2600 nM.

In experiment [1], `Cc1cccc(-c2nn(O)cc2C2CCNCC2)c1.Cl` came in with a Ki of 240 nM and a pKi of 6.62. For the same compound, the IC50 in experiment [2] turned out to be 1900 nM.

In experiment [1], `Cl.On1cc(C2CCNCC2)c(-c2cccc(-c3ccccc3)c2)n1` came in with an inhibition constant (Ki) of 30 nM and a pKi of 7.55. The compound also showed an IC50 in experiment [2] of 210 nM.

In the case of `Cl.On1cc(C2CCNCC2)c(Cc2ccccc2)n1`, in experiment [1], the affinity corresponds to a Ki of 360 nM and the negative-log Ki (pKi) was found to be 6.45. This compound had an IC50 in experiment [2] of 8300 nM.

For the compound `Cl.On1nc(-c2ccccc2)c(C2CCNCC2)c1Cc1ccc2ccccc2c1`, in experiment [3], the inhibitory constant (Ki) stood at 1500 nM and the pKi was determined as 5.84. The IC50 in experiment [2] worked out at 3200 nM.

The compound `Oc1noc(C2CCNCC2)c1Cc1ccc2ccccc2c1` yielded a Ki in experiment [1] of 49 nM. This compound also had an IC50 in experiment [2] of 1800 nM.

In turn, `Oc1noc(C2CCNCC2)c1Cc1ccc2ccccc2c1Br` registered a Ki in experiment [1] of 10 nM.

For `Oc1noc(C2CCNCC2)c1-c1ccccc1`, the inhibition constant (Ki) in experiment [1] was found to be 220 nM.

Take `Oc1noc(C2CCNCC2)c1-c1cccc(-c2ccccc2)c1`: the affinity in experiment [1], expressed as Ki, was 10 nM. For the same compound, the IC50 in experiment [2] worked out at 78 nM.
